How the values were obtained:
HT-29 = assay: Cytotoxicity against human HT-29 cells after 48 hrs by MTT assay; assay type: functional, cell-based; settings: HT-29, 48 h
Outline: (§1)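 Cells grown in DMEM with 10% FBS at 37 °C under humidified 5% CO2. HeLa seeded at 3,000/well and HT29 at 12,500/well, then allowed 24 h before exposure to varying compound concentrations for 48 h. Viability read by MTT; IC50 values derived from duplicate experiments.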

HeLa = assay: Cytotoxicity against human HeLa cells after 48 hrs by MTT assay; assay type: functional, cell-based; outline: as §1

SMILES	IC50 (HT-29) [nM]	IC50 (HeLa) [nM]
CO[C@@H]1[C@@H](OC)[C@H](C)O[C@@H](O[C@@H]2C[C@@H]3CC[C@@H](C)[C@H](O)C[C@@](C)(CC/C=C/C=C/Br)OC(=O)C[C@](O)(C2)O3)[C@@H]1OC	13000	9300
CO[C@@H]1[C@@H](OC)[C@H](C)O[C@@H](O[C@@H]2C[C@H]3O[C@@](O)(C2)[C@H](C)C(=O)O[C@@H](/C=C/C=C/Br)C[C@@H](C)/C=C\C[C@H](O)[C@@H]3C)[C@@H]1OC [LYNGBYALOSIDE]	37000	35000
CO[C@@H]1[C@@H](OC)[C@H](C)O[C@@H](O[C@@H]2C[C@H]3O[C@@](O)(C2)[C@@H](C)C(=O)O[C@@H](/C=C/C=C/Br)C[C@@H](C)/C=C\C[C@H](O)[C@@H]3C)[C@@H]1OC	38000	33000
CC[C@H](C)[C@@H]1NC(=O)CNC(=O)c2csc(n2)[C@H](C(C)(C)O)OC(=O)C(C)(C)[C@H](CCCC(C)(Cl)Cl)OC(=O)c2csc1n2 [LYNGBYABELLIN A]	47	22
CC[C@H](C)[C@@H]1NC(=O)CNC(=O)c2csc(n2)[C@H](C(C)C)OC(=O)C(C)(C)[C@H](CCCC(C)(Cl)Cl)OC(=O)c2csc1n2 [27-DEOXYLYNGBYABELLIN A]	12	7.3
CCCC(=O)N[C@@H](C(C)C)[C@@H](CC(=O)O[C@@H]1COC(=O)c2csc(n2)[C@@H]([C@@](C)(O)CC)OC(=O)[C@@H](C)[C@H](CCCC(C)(Cl)Cl)OC(=O)c2csc1n2)OC(C)=O [LYNGBYABELLIN J]	54	41
CC(C)[C@@H]1NC(=O)CNC(=O)[C@@H]2CSC(=N2)[C@H](C(C)(C)O)OC(=O)C(C)(C)[C@H](CCCC(C)(Cl)Cl)OC(=O)c2csc1n2 [LYNGBYABELLIN B]	1100	710
CO[C@@H]1[C@@H](OC)[C@H](C)O[C@@H](O[C@@H]2C[C@@H]3CC[C@@H](C)[C@H](O)C[C@@](C)(CC/C=C/C=C\Br)OC(=O)C[C@](O)(C2)O3)[C@@H]1OC	> 100000	53000
